# Activity calls are given as the source filed them. No cut-off for these calls is given here.
# Assays:
# L1210 = experiment: Reduce in the cell count when drug added to the murine L1210 leukemia cell cultures for 70 h; format: functional; details: Mus musculus, L1210, 70 h; read-out: ID50 (the source's name)
# [1] = Chromatographic measure of drug lipophilicity; format: physicochemical
# [2] = Acid dissociation constant was determined; format: ADME
# Method in brief: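 Acridine pKa measured spectrophotometrically in 20% aqueous DMF. Values in parentheses were not measured directly: they were obtained by subtracting 0.25 pKa unit from values determined for the corresponding de-1'-NHSO2CH3 derivatives.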
# P388 [3] = experiment: Percent increase in the life span of treated mice over a group of control mice injected with p388 tumor alone when administered intraperitoneally (>500) as a solution in 0.1 mL of 30%,v/v, ethanol/water; Inactive; format: functional; details: Mus musculus
# [4] = Half life of the drug was determined in the presence of 2-mercaptoethanol; format: ADME; details: solution containing 2-mercaptoethanol
# Nucleic Acid = experiment: Binding constant to poly (dA-dT) was determined in calf thymus DNA by a fluorometric method; format: functional
# P388 [5] = experiment: Percent increase in the life span of treated mice over a group of control mice injected with p388 tumor alone when administered intraperitoneally (9) as a solution in 0.1 mL of 30%,v/v, ethanol/water; format: functional, Mus musculus
# P388 [6] = experiment: Optimal dose administered intraperitoneally in; format: functional, Mus musculus
SMILES,IC50 (L1210),Rm [1],pKa [2],ILS (P388 [3]),half-life [4],K (Nucleic Acid),ILS (P388 [5]),OD (P388 [6])
Cc1cc(NS(C)(=O)=O)cc(C)c1Nc1c2ccccc2nc2ccccc12,> 10000 nM,0.41,7.6,inactive,> 70 min,–,–,–
Cc1cc(NS(C)(=O)=O)ccc1Nc1c2ccccc2nc2ccccc12,100 nM,0.15,–,–,54 min,380000 M⁻¹,–,–
COc1cc(NS(C)(=O)=O)ccc1Nc1c2ccccc2nc2ccccc12 [AMSACRINE],–,0.18,–,–,1.8 min,290000 M⁻¹,111%,–
COc1cc(NS(C)(=O)=O)cc(OC)c1Nc1c2ccccc2nc2ccccc12,4900 nM,0.36,7.63,inactive,> 70 min,–,–,–
CS(=O)(=O)Nc1ccc(Nc2c3ccccc3nc3ccccc23)cc1,35 nM,0,–,–,0.92 min,–,–,66 mg/kg/day
